A word on the EC50: it is the concentration needed to bring the measured effect to its halfway point. What is called inhibition is the share of the control response that was lost under treatment.

The results in this text go back to ChEMBL document CHEMBL1141591, “Lipophilic modifications to dinucleoside polyphosphates and nucleotides that confer antagonist properties at the platelet P2Y12 receptor” (J Med Chem, 2008).

One test concerns the target P2Y purinoceptor 1 (Homo sapiens, UniProt P47900). The experiment in a line: Agonist activity at human recombinant P2Y1 receptor expressed in human 1321 cells at 100 uM by calcium mobilization assay. The class given is functional, cell-based. A digest of the protocol:
(§1)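 1321N1 human astrocytoma cells expressing the recombinant receptor were loaded with Fluo-3 AM (2.5 µM final) for 60 min at 25 °C. Assay buffer: KCl 10, NaCl 118, CaCl2 2.5, MgCl2 1, HEPES 20, glucose 10 mM, pH 7.4. Cells were washed and then stimulated with compound. Intracellular calcium was read as the change in fluorescence (FLIPR). Values are EC50 in µM. SR means 5–20% of maximal response at the top concentration, usually 100 µM. NR means no response.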
For orientation: Calcium assays in cells follow changes in intracellular calcium, usually with a dye or a luminescent sensor.

In test [1] the target is T1, P2Y purinoceptor 2 (Homo sapiens, UniProt P41231). The experiment in a line: Agonist activity at P2Y2 receptor expressed in human 1321 cells at 100 uM by calcium mobilization assay. The class given is functional, cell-based. In outline:
as §1

For test [2], the target named is T2, P2Y purinoceptor 6 (Homo sapiens, UniProt Q15077). Nature of the test: Agonist activity at P2Y6 receptor expressed in human 1321 cells at 100 uM by calcium mobilization assay. The class given is functional, cell-based. A digest of the protocol:
as §1

In test [3] the target is P2Y purinoceptor 4 (Homo sapiens) (UniProt P51582). The experiment in a line: Agonist activity at P2Y4 receptor expressed in human 1321 cells at 100 uM by calcium mobilization assay. Format: functional, cell-based.
P2Y purinoceptor 4 (Homo sapiens), sequence (P51582 whole entry): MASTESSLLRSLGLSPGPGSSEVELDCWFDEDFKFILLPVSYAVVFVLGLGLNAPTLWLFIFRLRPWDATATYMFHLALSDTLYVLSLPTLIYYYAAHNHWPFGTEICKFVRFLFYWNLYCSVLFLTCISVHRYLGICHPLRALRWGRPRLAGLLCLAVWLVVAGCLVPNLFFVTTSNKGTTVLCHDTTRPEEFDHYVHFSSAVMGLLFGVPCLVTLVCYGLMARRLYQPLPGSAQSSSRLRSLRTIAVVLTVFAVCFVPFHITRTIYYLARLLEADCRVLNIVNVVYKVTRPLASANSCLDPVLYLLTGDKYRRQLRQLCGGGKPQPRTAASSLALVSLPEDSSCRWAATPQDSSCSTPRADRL
Test [4] deals with P2Y purinoceptor 12 (Homo sapiens) (UniProt Q9H244). Nature of the test: Antagonist activity at P2Y12 receptor assessed as inhibition of ADP-induced human platelet aggregation by washed platelet assay at 100 uM. The class given is functional. A digest of the protocol: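 Blood from healthy volunteers was anticoagulated with ACD and spun at 180g for 15 min to give PRP. Platelets were washed three times in HEPES-buffered saline, pH 7.4, with 0.2% BSA and 5 µM PGI2, then resuspended with 0.25 U/mL apyrase. The suspension held 1 mg/mL fibrinogen at 37 °C, stirred at 1000 rpm. Compound (usually 1 nM–100 µM) was added for 2 min, then ADP at EC90 (usually 1–10 µM). Optical aggregation was recorded for 8 min. IC50 came from a four-parameter logistic fit.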
P2Y purinoceptor 12 (Homo sapiens), sequence (Q9H244 whole entry): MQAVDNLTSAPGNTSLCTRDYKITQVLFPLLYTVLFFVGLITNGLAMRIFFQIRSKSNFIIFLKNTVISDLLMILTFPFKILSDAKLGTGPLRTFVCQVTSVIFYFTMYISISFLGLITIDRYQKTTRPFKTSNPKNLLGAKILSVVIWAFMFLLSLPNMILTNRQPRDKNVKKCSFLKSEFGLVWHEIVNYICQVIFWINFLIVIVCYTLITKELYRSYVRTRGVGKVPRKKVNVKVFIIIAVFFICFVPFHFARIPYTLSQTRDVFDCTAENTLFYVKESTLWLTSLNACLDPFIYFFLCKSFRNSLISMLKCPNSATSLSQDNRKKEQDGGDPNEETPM

Test [5] deals with T2, P2Y purinoceptor 6. Nature of the test: Agonist activity at P2Y6 receptor expressed in human 1321 cells by calcium mobilization assay. The class given is functional, cell-based. In outline:
as §1

In test [6] the target is T1, P2Y purinoceptor 2. The experiment in a line: Agonist activity at P2Y2 receptor expressed in human 1321 cells by calcium mobilization assay. The class given is functional, cell-based.

Activity calls are given as the source filed them. The calls are words filed in the database; no cut-off is given here.

T1 sequence (P41231 whole entry): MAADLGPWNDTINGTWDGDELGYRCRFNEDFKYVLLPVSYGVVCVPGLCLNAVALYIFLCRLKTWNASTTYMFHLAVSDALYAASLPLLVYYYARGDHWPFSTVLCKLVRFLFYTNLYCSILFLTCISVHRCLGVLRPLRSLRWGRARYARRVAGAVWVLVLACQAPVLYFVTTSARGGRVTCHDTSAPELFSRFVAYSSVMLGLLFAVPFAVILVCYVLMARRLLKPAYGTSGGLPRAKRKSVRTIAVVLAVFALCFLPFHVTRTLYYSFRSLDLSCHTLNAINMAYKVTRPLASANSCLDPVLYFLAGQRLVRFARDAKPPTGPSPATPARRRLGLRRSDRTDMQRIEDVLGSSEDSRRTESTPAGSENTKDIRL
T2 sequence (Q15077 whole entry): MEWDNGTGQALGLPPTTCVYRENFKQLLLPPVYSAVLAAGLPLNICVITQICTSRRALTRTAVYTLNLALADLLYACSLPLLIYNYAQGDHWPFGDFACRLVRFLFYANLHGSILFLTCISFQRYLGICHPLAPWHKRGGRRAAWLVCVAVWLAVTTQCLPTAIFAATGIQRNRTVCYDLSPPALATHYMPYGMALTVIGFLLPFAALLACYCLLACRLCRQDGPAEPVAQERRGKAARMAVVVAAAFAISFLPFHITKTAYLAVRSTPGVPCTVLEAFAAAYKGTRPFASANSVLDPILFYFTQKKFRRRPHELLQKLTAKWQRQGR
P2Y purinoceptor 1, sequence (P47900 whole entry): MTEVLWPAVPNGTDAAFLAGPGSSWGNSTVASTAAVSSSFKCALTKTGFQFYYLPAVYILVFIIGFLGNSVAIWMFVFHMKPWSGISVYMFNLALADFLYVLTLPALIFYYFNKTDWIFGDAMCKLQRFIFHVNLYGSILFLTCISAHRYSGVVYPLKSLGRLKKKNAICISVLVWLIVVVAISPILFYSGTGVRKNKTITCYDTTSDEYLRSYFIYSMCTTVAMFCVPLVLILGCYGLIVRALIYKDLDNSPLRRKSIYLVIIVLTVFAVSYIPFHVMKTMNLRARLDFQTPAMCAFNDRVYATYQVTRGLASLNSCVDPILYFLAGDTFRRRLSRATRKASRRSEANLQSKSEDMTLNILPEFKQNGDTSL

Turning to `O=C(Nc1ccccc1)Nc1ncnc2c1ncn2[C@@H]1O[C@H](COP(=O)(O)O)C2OC(C#Cc3ccccc3)OC21` (single isomer, unassigned), the result (at P2Y purinoceptor 1; at P2Y purinoceptor 2 [1]; on P2Y purinoceptor 6 [2]; in test [3]) was inactive.
As for `CCNC(=O)Nc1ncnc2c1ncn2[C@@H]1O[C@H](COP(=O)(O)O)C2OC(/C=C/c3ccccc3)OC21` (single isomer, unassigned), the result (at P2Y purinoceptor 1; on P2Y purinoceptor 2 [1]; on P2Y purinoceptor 6 [2]; in test [3]) was inactive.
Take `O=c1ccn([C@@H]2O[C@H](COP(=O)(O)OP(=O)(O)OP(=O)(O)OP(=O)(O)OC[C@@H]3O[C@H](n4ccc(=O)[nH]c4=O)[C@@H](O)[C@H]3O)[C@@H](O)[C@H]2O)c(=O)[nH]1`: the outcome (in test [4]; at P2Y purinoceptor 1) was inactive. At P2Y purinoceptor 6 [5], the EC50 is 18.6 µM.
Take `Nc1ccn([C@@H]2O[C@H](COP(=O)(O)OP(=O)(O)OP(=O)(O)OP(=O)(O)OC[C@@H]3O[C@H](n4ccc(=O)[nH]c4=O)[C@H]4OC(Cc5ccccc5)O[C@H]43)[C@@H](O)[C@H]2O)c(=O)n1` (stereo partly drawn): the inhibition in test [4] was 46%. The outcome on P2Y purinoceptor 1, on P2Y purinoceptor 2 [1] and at P2Y purinoceptor 6 [2] was inactive.
Regarding `O=c1ccn([C@@H]2O[C@H](COP(=O)(O)OP(=O)(O)OP(=O)(O)OC[C@@H]3O[C@H](n4ccc(=O)[nH]c4=O)[C@@H](O)[C@H]3O)[C@@H](O)[C@H]2O)c(=O)[nH]1`, the outcome (in test [4]; at P2Y purinoceptor 1) was inactive. For the same molecule, the values for the EC50 at P2Y purinoceptor 2 [6] and at P2Y purinoceptor 6 [5] were 13.5 µM and 0.4 µM, respectively.
For `O=C(O[C@@H]1[C@H](OC(=O)c2ccccc2)[C@@H](n2ccc(=O)[nH]c2=O)O[C@H]1COP(=O)(O)OP(=O)(O)OP(=O)(O)OP(=O)(O)OC[C@H]1O[C@@H](n2ccc(=O)[nH]c2=O)[C@H](OC(=O)c2ccccc2)[C@@H]1OC(=O)c1ccccc1)c1ccccc1`, in test [4], the inhibition turned out to be 52%. Moreover, the result at P2Y purinoceptor 1, at P2Y purinoceptor 2 [1] and at P2Y purinoceptor 6 [2] was inactive.
In the case of `O=C(Nc1ncnc2c1ncn2[C@@H]1O[C@H](COP(=O)(O)O)C2OC(Cc3ccccc3)OC21)NC1CCCC1` (single isomer, unassigned), the result (on P2Y purinoceptor 1; on P2Y purinoceptor 2 [1]; on P2Y purinoceptor 6 [2]; in test [3]) was inactive.
On to `Nc1ncnc2c1ncn2[C@@H]1O[C@H](COP(=O)(O)O)[C@H]2O[C@@H](Cc3ccccc3)O[C@H]21`, for which the inhibition in test [4] worked out at 47%. Further, the outcome (on P2Y purinoceptor 1; at P2Y purinoceptor 2 [1]; at P2Y purinoceptor 6 [2]; in test [3]) was inactive.
`Nc1ccn([C@@H]2O[C@H](COP(=O)(O)OP(=O)(O)OP(=O)(O)OP(=O)(O)OC[C@@H]3O[C@H](n4ccc(=O)[nH]c4=O)[C@@H](O)[C@H]3O)[C@H]3OC(Cc4ccccc4)O[C@H]32)c(=O)n1` (stereo partly drawn): the inhibition in test [4] amounted to 46%. In addition, the EC50 on P2Y purinoceptor 2 [6] worked out at 0.545 µM. In addition, the result on P2Y purinoceptor 1 and at P2Y purinoceptor 6 [2] was inactive.
As for `O=C(Nc1ccccc1)Nc1ncnc2c1ncn2[C@@H]1O[C@H](COP(=O)(O)O)[C@H]2OC(Cc3ccccc3)O[C@H]21` (stereo partly drawn), the outcome (at P2Y purinoceptor 1; at P2Y purinoceptor 2 [1]; on P2Y purinoceptor 6 [2]; in test [3]) was inactive.
`CCCCCCNC(=O)Nc1ncnc2c1ncn2[C@@H]1O[C@H](COP(=O)(O)O)C2OC(/C=C/c3ccccc3)OC21` (single isomer, unassigned): the result (on P2Y purinoceptor 1; on P2Y purinoceptor 2 [1]; on P2Y purinoceptor 6 [2]; in test [3]) was inactive.
On to `Nc1ccn([C@@H]2O[C@H](COP(=O)(O)OP(=O)(O)OP(=O)(O)OP(=O)(O)OC[C@@H]3O[C@H](n4ccc(=O)[nH]c4=O)[C@@H](O)[C@H]3O)[C@@H](O)[C@H]2O)c(=O)n1`, for which the outcome in test [4] was inactive. Also, the EC50 at P2Y purinoceptor 2 [6] turned out to be 0.044 µM. Moreover, the Activity at P2Y purinoceptor 1 and on P2Y purinoceptor 6 [2] was over 5% in each case.
For the molecule `O=C(Nc1ccc(F)cc1)Nc1ccn([C@@H]2O[C@H](COP(=O)(O)OP(=O)(O)OP(=O)(O)OP(=O)(O)OC[C@@H]3O[C@H](n4ccc(=O)[nH]c4=O)[C@@H](O)[C@H]3O)[C@@H](O)[C@H]2O)c(=O)n1`, the outcome in test [4] was inactive. Also, the EC50 at P2Y purinoceptor 2 [6] came to 2.42 µM. Besides, the Activity at P2Y purinoceptor 1 was over 5%.
For the molecule `CCCC1O[C@@H]2[C@@H](O1)[C@@H](COP(=O)(O)OP(=O)(O)OP(=O)(O)OP(=O)(O)OC[C@@H]1O[C@H](n3ccc(=O)[nH]c3=O)[C@H]3OC(CCC)O[C@H]31)O[C@H]2n1ccc(=O)[nH]c1=O` (stereo partly drawn), the inhibition in test [4] worked out at 60%. Besides, at P2Y purinoceptor 1, the result was inactive. Besides, the Activity at P2Y purinoceptor 2 [1] and on P2Y purinoceptor 6 [2] was over 5% throughout.
In the case of `O=C(Nc1ccccc1)Nc1ncnc2c1ncn2[C@@H]1O[C@H](COP(=O)(O)O)C2OC(/C=C/c3ccccc3)OC21` (single isomer, unassigned), the outcome (at P2Y purinoceptor 1; at P2Y purinoceptor 2 [1]; at P2Y purinoceptor 6 [2]; in test [3]) was inactive.
With `CCCCCCNC(=O)Nc1ncnc2c1ncn2[C@@H]1O[C@H](COP(=O)(O)O)[C@H]2OC(Cc3ccccc3)O[C@H]21` (stereo partly drawn), the result (on P2Y purinoceptor 1; at P2Y purinoceptor 2 [1]; on P2Y purinoceptor 6 [2]; in test [3]) was inactive.
Regarding `CCNC(=O)Nc1ncnc2c1ncn2[C@@H]1O[C@H](COP(=O)(O)O)[C@H]2OC(Cc3ccccc3)O[C@H]21` (stereo partly drawn), the outcome (on P2Y purinoceptor 1; on P2Y purinoceptor 2 [1]; at P2Y purinoceptor 6 [2]; in test [3]) was inactive.
For the molecule `Nc1ncnc2c1ncn2[C@@H]1O[C@H](COP(=O)(O)O)[C@H]2OC(C#Cc3ccccc3)O[C@H]21` (stereo partly drawn), the outcome (at P2Y purinoceptor 1; on P2Y purinoceptor 2 [1]; on P2Y purinoceptor 6 [2]; in test [3]) was inactive.
In the case of `CCCCCCNC(=O)Nc1ncnc2c1ncn2[C@@H]1O[C@H](COP(=O)(O)O)C2OC(C#Cc3ccccc3)OC21` (single isomer, unassigned), the result (at P2Y purinoceptor 1; at P2Y purinoceptor 2 [1]; at P2Y purinoceptor 6 [2]; in test [3]) was inactive.
On to `O=c1ccn([C@@H]2O[C@H](COP(=O)(O)OP(=O)(O)OP(=O)(O)OC[C@@H]3O[C@H](n4ccc(=O)[nH]c4=O)[C@@H](O)[C@H]3O)[C@H]3OC(Cc4ccccc4)O[C@H]32)c(=O)[nH]1` (stereo partly drawn), for which the EC50 on P2Y purinoceptor 6 [5] was 0.154 µM. The result on P2Y purinoceptor 1 and at P2Y purinoceptor 2 [1] was inactive.
Consider `O=C(Nc1ccccc1)Nc1ncnc2c1ncn2[C@@H]1O[C@H](COP(=O)(O)O)[C@@H](O)[C@H]1O`, for which the result (on P2Y purinoceptor 1; at P2Y purinoceptor 2 [1]; on P2Y purinoceptor 6 [2]; in test [3]) was inactive.
For the molecule `CNc1ccccc1C(=O)O[C@H]1[C@@H](O)[C@H](COP(=O)(O)OP(=O)(O)OP(=O)(O)OP(=O)(O)OC[C@H]2O[C@@H](n3ccc(=O)[nH]c3=O)[C@H](O)[C@@H]2O)O[C@@H]1n1ccc(=O)[nH]c1=O`, the inhibition in test [4] came to 46%. Further, the EC50 at P2Y purinoceptor 2 [6] was found to be 0.13 µM. The outcome on P2Y purinoceptor 1 was inactive. Further, at P2Y purinoceptor 6 [2], the Activity is over 5%.
`CCNC(=O)Nc1ncnc2c1ncn2[C@@H]1O[C@H](COP(=O)(O)O)[C@H]2OC(c3ccccc3)O[C@H]21` (stereo partly drawn): the result (on P2Y purinoceptor 1; on P2Y purinoceptor 2 [1]; at P2Y purinoceptor 6 [2]; in test [3]) was inactive.
For `Nc1ncnc2c1ncn2[C@@H]1O[C@H](COP(=O)(O)O)[C@H]2O[C@@H](c3ccccc3)O[C@H]21`, the inhibition in test [4] is 75%. Besides, the outcome (at P2Y purinoceptor 1; on P2Y purinoceptor 2 [1]; on P2Y purinoceptor 6 [2]; in test [3]) was inactive.
Regarding `Nc1ncnc2c1ncn2[C@@H]1O[C@H](COP(=O)(O)O)[C@H]2OC(/C=C/c3ccccc3)O[C@H]21` (stereo partly drawn), the result (on P2Y purinoceptor 1; on P2Y purinoceptor 2 [1]; on P2Y purinoceptor 6 [2]; in test [3]) was inactive.
For the molecule `CCNC(=O)Nc1ncnc2c1ncn2[C@@H]1O[C@H](COP(=O)(O)O)C2O[C@H](/C=C/c3ccccc3)OC21` (single isomer, unassigned), the outcome (on P2Y purinoceptor 1; on P2Y purinoceptor 2 [1]; at P2Y purinoceptor 6 [2]; in test [3]) was inactive.
